In the library only some 4.7% were active in any assay of this set; here they are far more common.
Mdm2 MdmX PPI = disrupts the human Mdm2-MdmX interaction; O15151+Q00987; SaOS-2 split-luciferase Mdm2/MdmX complementation, luminescence; inhibition, % at 8 µM; 3% of 330,000 active;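 active = inhibition of at least 50% at 8 µM in the primary screen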
IMP-1 inh-1 = blocks Pseudomonas aeruginosa IMP-1 metallo-beta-lactamase. purified IMP-1, nitrocefin hydrolysis, epi-absorbance fluorescence. inhibition, % at 5.6 µM. 0.45% of 290,000 active. AID 1556;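 active = inhibition above the mean plus 3 SD of all compounds in the same screening run, cut at about 4.5% in these data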
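Assay system: purified recombinant IMP-1 beta-lactamase. Input: IMP-1 0.2 nM before substrate addition. Buffer or medium: Zinc- and detergent-supplemented HEPES buffer, pH 7.1. Schedule: 25 °C, 15 min preincubation, 25 min reaction. Signal: Epi-absorbance fluorescence, 480 nm excitation, 530 nm emission. Evaluation: percent inhibition from optical density relative to buffer-blank wells.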
697 NFkB inh = lowers PMA/ionomycin-induced NF-kB signal in 697 B cells. 697 B-cell NF-kB luciferase reporter, 16 h. AID 435022. 0.33% of 330,000 active. inhibition, % at 4 µM; in the data active = inhibition above about 35%
aSyn UTR inh = MLPCN primary screen, SNCA 5' untranslated region | alpha-synuclein 5'UTR reporter, inhibitor activity | inhibition, % (tested at 7.5 µM) | 0.82% of 300,000 active; in the data active = inhibition above about 60%;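 note: H4 neuroglioblastoma cells stably carrying SNCA 5'UTR luciferase fusion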
Jurkat NFkB inh = inhibitors of the PMA/ionomycin-induced NF-kB reporter in Jurkat cells | PMA/ionomycin-induced NF-kB luciferase reporter, luminescence | inhibition, % at 4 µM | 0.53% of 330,000 active; in the data active = inhibition above about 50%
VIM-2 inhibitor = blocks Pseudomonas aeruginosa VIM-2 metallo-beta-lactamase | purified VIM-2, nitrocefin hydrolysis, epi-absorbance fluorescence | inhibition, % at 5.6 µM | 0.89% of 290,000 active | AID 1527;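 active = inhibition above the mean of all tested compounds plus 3 SD, cutoff set per screening run, cut at about 7.5% in these data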;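 note: red hydrolysis product quenches plate fluorescence so inhibitors raise well fluorescence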
IMP-1 inh-2 = selectivity counter-screen for VIM-2 inhibitors: IMP-1 metallo-beta-lactamase inhibitors. shares compounds with VIM-2 inhibitor. purified IMP-1, nitrocefin hydrolysis, epi-absorbance fluorescence. inhibition, % at 5.6 µM. 1,300 tested, under 10 active. AID 1856; call rule not given here
VIM-2 FRET ctr = VIM-2 FRET inhibition, artifact counter-screen; shares compounds with VIM-2 inhibitor; purified VIM-2, CCF2 FRET substrate hydrolysis; inhibition, % at 5.6 µM; 23% of 1,300 active; AID 1857;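 active = inhibition above the mean of all tested compounds plus 3 SD, cut at about 19% in these data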
TEM-1 inh = selectivity counter-screen for VIM-2 inhibitors: E. coli TEM-1 inhibitors | 3% of 1,300 active | Purified TEM-1, nitrocefin hydrolysis, epi-absorbance fluorescence | AID 1866 | inhibition, % at 5.6 µM | shares compounds with VIM-2 inhibitor;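 active = inhibition above that campaign's mean inhibition plus 3 SD, cut at about 0.46% in these data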
VIM-2 inh conf = confirmation of P. aeruginosa VIM-2 metallo-beta-lactamase inhibitors; shares compounds with VIM-2 inhibitor; 96% of 1,300 active; purified VIM-2, nitrocefin hydrolysis, epi-absorbance; inhibition, % at 5.6 µM; AID 2187;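 active = inhibition of the VIM-2 beta-lactamase enzyme above about 11% from the earlier first-round screen, limit read from the data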
Jurkat NFkB conf = inhibitors of the PMA/ionomycin-induced NF-kB reporter in Jurkat cells, retest. shares compounds with Jurkat NFkB inh. Jurkat NF-kB luciferase, 16 h. inhibition, % at 4 µM. 27% of 2,700 active. AID 435020;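 active = inhibition reaching about 45% at 4 µM in either replicate, limit read from the data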
Mdm2 MdmX conf = confirmation of human Mdm2/MdmX interaction inhibitors; Mdm2-MdmX binding, luminescent assay; AID 489028; 55% of 10,000 active; shares compounds with Mdm2 MdmX PPI; inhibition, % at 8 µM; in the data active = inhibition above about 40%
FLuc counter = full-length luciferase inhibition in Mdm2/MdmX counter-screen; shares compounds with Mdm2 MdmX PPI; SaOS-2 full-length luciferase counterscreen, luminescence; inhibition, % at 8 µM; 77% of 6,200 active; AID 504607;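 active = mean inhibition at 8 µM reaching about 37%, which flags the compound as non-specific, limit read from the data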;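 note: p53-null SaOS-2 cells with luciferase driven by a doxycycline-inducible promoter; compound on cells about two nights before reading with doxycycline added after day one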
A number is an active result.

What do the screens show for `Cc1cc(C)c2nc(C)cc(N/N=C/c3ccc(O)cc3)c2c1`?
Mdm2 MdmX PPI: 98; IMP-1 inh-1: inactive; 697 NFkB inh: inactive; aSyn UTR inh: 112; Jurkat NFkB inh: 98; VIM-2 inhibitor: 13; IMP-1 inh-2: inactive; VIM-2 FRET ctr: inactive; TEM-1 inh: inactive; VIM-2 inh conf: 19; Jurkat NFkB conf: 81; Mdm2 MdmX conf: 100; FLuc counter: 50

What do the screens show for `CCCCOc1ccc(-c2csc(N)n2)cc1[N+](=O)[O-]`?
Mdm2 MdmX PPI: inactive; IMP-1 inh-1: inactive; 697 NFkB inh: inactive; aSyn UTR inh: inactive; Jurkat NFkB inh: inactive; VIM-2 inhibitor: inactive; Jurkat NFkB conf: inactive

What do the screens show for `Oc1ccc(CCNc2c3ccccc3nc3ccccc23)cc1O`?
Mdm2 MdmX PPI: 64; IMP-1 inh-1: inactive; 697 NFkB inh: inactive; aSyn UTR inh: inactive; Jurkat NFkB inh: inactive; VIM-2 inhibitor: 17; IMP-1 inh-2: inactive; VIM-2 FRET ctr: inactive; TEM-1 inh: inactive; VIM-2 inh conf: 21; Mdm2 MdmX conf: 51; FLuc counter: 76

Results for c1ccc(CNc2c3ccccc3nc3ccccc23)cc1 ?
Mdm2 MdmX PPI: 70; IMP-1 inh-1: inactive; 697 NFkB inh: inactive; aSyn UTR inh: inactive; Jurkat NFkB inh: inactive; VIM-2 inhibitor: 22; IMP-1 inh-2: inactive; VIM-2 FRET ctr: inactive; TEM-1 inh: inactive; VIM-2 inh conf: 32; Mdm2 MdmX conf: inactive; FLuc counter: 61

What do the screens show for `Cc1cccn2c(=O)c3cc(C(=O)NC4CCCC4)n(C)c3nc12`?
Mdm2 MdmX PPI: 51; IMP-1 inh-1: inactive; 697 NFkB inh: inactive; aSyn UTR inh: inactive; Jurkat NFkB inh: 51; VIM-2 inhibitor: 14; IMP-1 inh-2: inactive; VIM-2 FRET ctr: inactive; TEM-1 inh: inactive; VIM-2 inh conf: 22; Jurkat NFkB conf: inactive; Mdm2 MdmX conf: 51; FLuc counter: 67

Results for CCOc1ccc(NC(=O)CSc2nc3ccccc3nc2N2CC(C)OC(C)C2)cc1 (stereo unspecified) ?
Mdm2 MdmX PPI: inactive; IMP-1 inh-1: inactive; 697 NFkB inh: inactive; aSyn UTR inh: inactive; Jurkat NFkB inh: inactive; VIM-2 inhibitor: inactive

Results for COc1ccc(-c2noc(-c3ccccc3-c3ccccc3)n2)cc1 ?
Mdm2 MdmX PPI: inactive; IMP-1 inh-1: inactive; 697 NFkB inh: inactive; aSyn UTR inh: inactive; Jurkat NFkB inh: inactive; VIM-2 inhibitor: inactive

Results for Cc1ccc(-c2cnc(-c3ccncc3)o2)cc1 ?
Mdm2 MdmX PPI: inactive; IMP-1 inh-1: inactive; 697 NFkB inh: inactive; aSyn UTR inh: inactive; Jurkat NFkB inh: inactive; VIM-2 inhibitor: inactive

Results for CC1=CC(=O)C(C(C)C)=C/C1=C(\c1cc(C(C)C)c(OP(=O)(O)O)cc1C)c1ccccc1C(=O)O ?
Mdm2 MdmX PPI: 75.3; IMP-1 inh-1: inactive; 697 NFkB inh: inactive; aSyn UTR inh: inactive; Jurkat NFkB inh: inactive; VIM-2 inhibitor: 18.4; IMP-1 inh-2: inactive; VIM-2 FRET ctr: 31.7; TEM-1 inh: inactive; VIM-2 inh conf: 25.2; Mdm2 MdmX conf: 67.5; FLuc counter: 50.3

Source: PubChem
